In data set [1] the test system is Plasmodium falciparum. Put plainly: Antiplasmodial activity against chloroquine-sensitive Plasmodium falciparum D6 by [3H]hypoxanthine uptake. The data set is classed as functional, organism-based. In outline: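 P. falciparum D6 kept in type A+ human erythrocytes (RPMI-1640, NaHCO3, HEPES, hypoxanthine, 10% Albumax II) under 5% O2/5% CO2/90% N2 at 37 °C. Plated at 0.5-1% parasitemia, 1% hematocrit with serial dilutions from 4 mg/mL stock, triplicate; 24 h, then 0.5 μCi [3H]hypoxanthine for 18 h more. Scintillation counting; IC50 by nonlinear regression versus zero-drug controls.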

Data set [2] in a line: Cytotoxicity against human KB cells after 72 hrs. To be noted: read-out: ED50. The data set is classed as cell-based.
Data set [3] is described as follows: Selectivity index, ratio of ED50 for human KB cells to IC50 for chloroquine-sensitive Plasmodium falciparum D6. The data set is classed as functional.
Data set [4] is described as follows: Selectivity index, ratio of ED50 for human KB cells to IC50 for chloroquine-resistant Plasmodium falciparum W2. The data set is classed as functional.
In data set [5] the test system is Plasmodium falciparum. Put plainly: Antiplasmodial activity against chloroquine-resistant Plasmodium falciparum W2 by [3H]hypoxanthine uptake. The data set is classed as functional, organism-based. In short, it runs like this: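 P. falciparum W2 grown in type A+ human erythrocytes in RPMI-1640 with NaHCO3, HEPES, hypoxanthine and 10% Albumax II, 5% O2/5% CO2/90% N2, 37 °C. Samples from 4 mg/mL stock tested in triplicate at 0.5-1% parasitemia, 1% hematocrit. After 24 h, 0.5 μCi [3H]hypoxanthine added for 18 h more; IC50 by nonlinear regression, zero-drug controls as 100%.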

Each structure is given as a SMILES string. In brackets after ≈: the same amount, converted by molar mass.

Consider `COc1cc([C@H]2OC[C@H]3[C@@H]2CO[C@@H]3c2cc(OC)c(O)c(OC)c2)ccc1O`, for which, in data set [1] (D6, 42 h), the IC50 is over 10 µg/mL.
Same read-out and setting: for `COc1cc([C@@H]2OC[C@@H]3[C@H]2CO[C@H]3c2cc(OC)c(O)c(OC)c2)cc(OC)c1O` the value was over 10 µg/mL; for `CCCCNC(=O)c1ccccc1`, over 10 µg/mL.
In turn, `COc1cc([C@H]2OC[C@@H]3C(=O)OC[C@@H]32)cc(OC)c1O` registered an IC50 in data set [1] (D6, 42 h) of over 10 µg/mL.
For `CC(=O)/C=C/[C@@]1(O)C(C)=CC(=O)CC1(C)C`, the IC50 in data set [1] (D6, 42 h) is over 10 µg/mL.
Still for that read-out and setting: under `CCCCCC1(O)OC(=O)C(C)=C1C` (stereo unspecified) stands over 10 µg/mL.
Take `C/C=C/c1cc(OC)c(O[C@H](C)[C@@H](O)c2cc(OC)c(OC)c(OC)c2)c(OC)c1` (relative stereo) [POLYSYPHORIN]: in data set [2], the CC50 at 72 h stood at 2 µg/mL (≈ 4.78 µM). Moreover, the “Selectivity Index” value is recorded as 5 in data set [3] and 6 in data set [4]. For the same compound, the IC50 in data set [1] (D6) is 0.404 µg/mL (≈ 0.965 µM); in data set [5], 0.368 µg/mL (≈ 0.879 µM).
`COc1cc([C@@H]2OC[C@H]3[C@@H]2CO[C@H]3c2ccc(O)c(OC)c2)ccc1O` [(-)-PINORESINOL] had an IC50 in data set [1] (D6, 42 h) of over 10 µg/mL.
`C[C@@H]1CC[C@H]2[C@@H](C)C(=O)O[C@@H]3O[C@@]4(C)CC[C@@H]1[C@]32OO4` [ARTEMISININ]: the CC50 at 72 h in data set [2] is over 20 µg/mL. The “Selectivity Index” value in data set [3] and in data set [4] was over 10000 in each case. This compound also yielded an IC50 in data set [5] of 0.002 µg/mL (≈ 0.00708 µM).
Take `COc1cc([C@H]2O[C@@H](c3cc(OC)c(OC)c(OC)c3)[C@H](C)[C@H]2C)cc(OC)c1OC` [EPIGRANDISIN]: the CC50 at 72 h in data set [2] was determined as 16 µg/mL (≈ 37 µM). Also, the “Selectivity Index” value was under 2 in data set [3] and 4 in data set [4]. In addition, the IC50 was over 10 µg/mL in data set [1] (D6) and 3.34 µg/mL (≈ 7.72 µM) in data set [5].
The corresponding values for `COc1cc([C@@H]2O[C@@H](c3cc(OC)c(OC)c(OC)c3)[C@H](C)[C@H]2C)cc(OC)c1OC` [GRANDISIN] are 14 µg/mL (≈ 32.4 µM), 7, 8, 1.51 µg/mL (≈ 3.49 µM) and 1.48 µg/mL (≈ 3.43 µM).
Turning to `C=C[C@H]1CN2CC[C@H]1C[C@H]2[C@H](O)c1ccnc2ccc(OC)cc12` [QUININE], in data set [2], the CC50 at 72 h is over 20 µg/mL. Besides, the “Selectivity Index” value in data set [3] is listed as over 2000; in data set [4], over 490. Besides, the results for the IC50 in data set [1] (D6) and in data set [5] were 0.009 µg/mL (≈ 0.0277 µM) and 0.041 µg/mL (≈ 0.126 µM), respectively.
As to `COc1cc(O)cc2c1C(=O)OOC(C)CCCCC/C=C/2` (stereo unspecified) [RHAPHIDECURPEROXIN], the CC50 at 72 h in data set [2] amounted to 4 µg/mL (≈ 13.1 µM). For the same compound, the “Selectivity Index” value in data set [3] is listed as 0.7; in data set [4] it was 1. Besides, the IC50 in data set [1] (D6) was 0.54 µg/mL (≈ 1.76 µM); in data set [5] it was 0.42 µg/mL (≈ 1.37 µM).
The corresponding values for `C=CCc1cc(OC)c(O[C@H](C)[C@@H](O)c2cc(OC)c(OC)c(OC)c2)c(OC)c1` [RHAPHIDECURSINOL B] are 10 µg/mL (≈ 23.9 µM), 1, 2, 5.37 µg/mL (≈ 12.8 µM) and 4.68 µg/mL (≈ 11.2 µM).

The record behind these values is ChEMBL document CHEMBL1150864, “Antimalarial compounds from Rhaphidophora decursiva” (J Nat Prod, 2001).
